In ChEMBL document CHEMBL1152173, “Synthesis and in vitro evaluation of the antifungal activities of dihydropyrimidinones” (2008):
Values after ≈ are worked out from the molar mass of the structure shown. Active and inactive are the calls of the source. No cut-off for these calls is given here.

Experiments:
Trichoderma koningii [1] = assay: Antifungal activity against Trichoderma koningii; format: functional
Trichoderma koningii [2] = assay: Antifungal activity against Trichoderma koningii assessed as radial growth at 5% after 48 hrs by poison food technique of Flack relative to control; format: functional
Method in brief: (§1)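 Acetone stock added to molten sterilized PDA to final 0.5–7%, plated in 90 mm dishes with compound-free plates as control. Each plate was inoculated with a 9 mm disc from a 4-day-old culture, incubated at 25 ± 1 °C, and colony diameter measured at 24 h intervals. % inhibition = (control − treatment)/control × 100; three replicates averaged.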

Trichoderma koningii [3] = assay: Antifungal activity against Trichoderma koningii assessed as radial growth at 0.5% after 72 hrs by poison food technique of Flack relative to control; format: functional; method in brief: as §1
Aspergillus niger [4] = assay: Antifungal activity against Aspergillus niger assessed as radial growth at 3% after 48 hrs by poison food technique of Flack relative to control; format: functional
Trichoderma koningii [5] = assay: Antifungal activity against Trichoderma koningii assessed as radial growth at 3% after 24 hrs by poison food technique of Flack relative to control; format: functional; method in brief: as §1
Trichoderma koningii [6] = assay: Antifungal activity against Trichoderma koningii assessed as radial growth at 7% after 48 hrs by poison food technique of Flack relative to control; format: functional; method in brief: as §1
Trichoderma koningii [7] = assay: Antifungal activity against Trichoderma koningii assessed as radial growth at 5% after 72 hrs by poison food technique of Flack relative to control; format: functional; method in brief: as §1
Trichoderma hamatum [8] = assay: Antifungal activity against Trichoderma hamatum assessed as radial growth at 3% after 24 hrs by poison food technique of Flack relative to control; format: functional
Aspergillus niger [9] = assay: Antifungal activity against Aspergillus niger assessed as radial growth at 7% after 24 hrs by poison food technique of Flack relative to control; format: functional
Trichoderma hamatum [10] = assay: Antifungal activity against Trichoderma hamatum assessed as radial growth at 0.5% after 72 hrs by poison food technique of Flack relative to control; format: functional
Trichoderma hamatum [11] = assay: Antifungal activity against Trichoderma hamatum assessed as radial growth at 3% after 72 hrs by poison food technique of Flack relative to control; format: functional
Trichoderma hamatum [12] = assay: Antifungal activity against Trichoderma hamatum assessed as radial growth at 0.5% after 48 hrs by poison food technique of Flack relative to control; format: functional
Trichoderma koningii [13] = assay: Antifungal activity against Trichoderma koningii assessed as radial growth at 3% after 48 hrs by poison food technique of Flack relative to control; format: functional; method in brief: as §1
Trichoderma hamatum [14] = assay: Antifungal activity against Trichoderma hamatum assessed as radial growth at 1% after 72 hrs by poison food technique of Flack relative to control; format: functional
Trichoderma hamatum [15] = assay: Antifungal activity against Trichoderma hamatum assessed as radial growth at 5% after 48 hrs by poison food technique of Flack relative to control; format: functional; method in brief: as §1
Trichoderma hamatum [16] = assay: Antifungal activity against Trichoderma hamatum; format: functional
Trichoderma hamatum [17] = assay: Antifungal activity against Trichoderma hamatum assessed as radial growth at 7% after 72 hrs by poison food technique of Flack relative to control; format: functional; method in brief: as §1
Aspergillus niger [18] = assay: Antifungal activity against Aspergillus niger assessed as radial growth at 3% after 24 hrs by poison food technique of Flack relative to control; format: functional
Aspergillus niger [19] = assay: Antifungal activity against Aspergillus niger assessed as radial growth at 1% after 24 hrs by poison food technique of Flack relative to control; format: functional
Trichoderma koningii [20] = assay: Antifungal activity against Trichoderma koningii assessed as radial growth at 7% after 72 hrs by poison food technique of Flack relative to control; format: functional; method in brief: as §1
Aspergillus niger [21] = assay: Antifungal activity against Aspergillus niger assessed as radial growth at 5% after 48 hrs by poison food technique of Flack relative to control; format: functional
Trichoderma hamatum [22] = assay: Antifungal activity against Trichoderma hamatum assessed as radial growth at 0.5% after 24 hrs by poison food technique of Flack relative to control; format: functional
Aspergillus niger [23] = assay: Antifungal activity against Aspergillus niger assessed as radial growth at 5% after 24 hrs by poison food technique of Flack relative to control; format: functional
Trichoderma hamatum [24] = assay: Antifungal activity against Trichoderma hamatum assessed as radial growth at 7% after 24 hrs by poison food technique of Flack relative to control; format: functional; method in brief: as §1
Aspergillus niger [25] = assay: Antifungal activity against Aspergillus niger assessed as radial growth at 3% after 72 hrs by poison food technique of Flack relative to control; format: functional
Trichoderma hamatum [26] = assay: Antifungal activity against Trichoderma hamatum assessed as radial growth at 1% after 48 hrs by poison food technique of Flack relative to control; format: functional
Trichoderma hamatum [27] = assay: Antifungal activity against Trichoderma hamatum assessed as radial growth at 5% after 24 hrs by poison food technique of Flack relative to control; format: functional; method in brief: as §1
Trichoderma hamatum [28] = assay: Antifungal activity against Trichoderma hamatum assessed as radial growth at 7% after 24 hrs by poison food technique of Flack; format: functional, organism-based
Method in brief: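 Poisoned-food method: acetone stock mixed into molten sterilized potato dextrose agar to final 0.5, 1, 3, 5 or 7%, poured into 90 mm plates. Plates were inoculated with a 9 mm mycelial disc from a 4-day-old pure culture and incubated at 25 ± 1 °C. Colony diameter (mm) was read every 24 h; mean of three replicates.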

Aspergillus niger [29] = assay: Antifungal activity against Aspergillus niger assessed as radial growth at 1% after 48 hrs by poison food technique of Flack relative to control; format: functional
Aspergillus niger [30] = assay: Antifungal activity against Aspergillus niger assessed as radial growth at 0.5% after 72 hrs by poison food technique of Flack relative to control; format: functional
Trichoderma koningii [31] = assay: Antifungal activity against Trichoderma koningii assessed as radial growth at 0.5% after 24 hrs by poison food technique of Flack relative to control; format: functional; method in brief: as §1
Aspergillus niger [32] = assay: Antifungal activity against Aspergillus niger assessed as radial growth at 0.5% after 24 hrs by poison food technique of Flack relative to control; format: functional
Aspergillus niger [33] = assay: Antifungal activity against Aspergillus niger assessed as radial growth at 7% after 48 hrs by poison food technique of Flack relative to control; format: functional
Trichoderma hamatum [34] = assay: Antifungal activity against Trichoderma hamatum assessed as radial growth at 3% after 48 hrs by poison food technique of Flack relative to control; format: functional
Trichoderma koningii [35] = assay: Antifungal activity against Trichoderma koningii assessed as radial growth at 1% after 48 hrs by poison food technique of Flack relative to control; format: functional; method in brief: as §1
Aspergillus niger [36] = assay: Antifungal activity against Aspergillus niger assessed as radial growth at 7% after 72 hrs by poison food technique of Flack relative to control; format: functional
Aspergillus niger [37] = assay: Antifungal activity against Aspergillus niger assessed as radial growth at 5% after 72 hrs by poison food technique of Flack relative to control; format: functional
Aspergillus niger [38] = assay: Antifungal activity against Aspergillus niger assessed as radial growth at 0.5% after 48 hrs by poison food technique of Flack relative to control; format: functional
Trichoderma koningii [39] = assay: Antifungal activity against Trichoderma koningii assessed as radial growth at 5% after 24 hrs by poison food technique of Flack relative to control; format: functional; method in brief: as §1
Trichoderma koningii [40] = assay: Antifungal activity against Trichoderma koningii assessed as radial growth at 3% after 72 hrs by poison food technique of Flack relative to control; format: functional; method in brief: as §1
Aspergillus niger [41] = assay: Antifungal activity against Aspergillus niger; format: functional
Trichoderma koningii [42] = assay: Antifungal activity against Trichoderma koningii assessed as radial growth at 1% after 72 hrs by poison food technique of Flack relative to control; format: functional; method in brief: as §1
Trichoderma koningii [43] = assay: Antifungal activity against Trichoderma koningii assessed as radial growth at 1% after 24 hrs by poison food technique of Flack relative to control; format: functional; method in brief: as §1
Trichoderma hamatum [44] = assay: Antifungal activity against Trichoderma hamatum assessed as radial growth at 1% after 24 hrs by poison food technique of Flack relative to control; format: functional
Aspergillus niger [45] = assay: Antifungal activity against Aspergillus niger assessed as radial growth at 1% after 72 hrs by poison food technique of Flack relative to control; format: functional

## CCOC(=O)C1=C(C)NC(=O)NC1c1ccccc1 (stereo not given)
Trichoderma koningii [1]
  MIC: 0.025 µg/mL (≈ 0.096 µM)
Trichoderma koningii [2]
  inhibition (INH): 100%
Trichoderma koningii [3]
  inhibition (INH): 1.59%
Aspergillus niger [4]
  inhibition (INH): 52.83%
Trichoderma koningii [5]
  inhibition (INH): 100%
Trichoderma koningii [6]
  inhibition (INH): 100%
Trichoderma koningii [7]
  inhibition (INH): 91.53%
Trichoderma hamatum [8]
  inhibition (INH): 82.12%
Aspergillus niger [9]
  inhibition (INH): 100%
Trichoderma hamatum [10]
  inhibition (INH): 2.46%
Trichoderma hamatum [11]
  inhibition (INH): 63.38%
Trichoderma hamatum [12]
  inhibition (INH): 32.99%
Trichoderma koningii [13]
  inhibition (INH): 62.31%
Trichoderma hamatum [14]
  inhibition (INH): 12.34%
Trichoderma hamatum [15]
  inhibition (INH): 96.89%
Trichoderma hamatum [16]
  MIC: 0.025 µg/mL (≈ 0.096 µM)
Trichoderma hamatum [17]
  inhibition (INH): 100%
Aspergillus niger [18]
  inhibition (INH): 69.44%
Aspergillus niger [19]
  inhibition (INH): 30.55%
Trichoderma koningii [20]
  inhibition (INH): 95.52%
Aspergillus niger [21]
  inhibition (INH): 81.17%
Trichoderma hamatum [22]
  inhibition (INH): 11.32%
Aspergillus niger [23]
  inhibition (INH): 84.72%
Trichoderma hamatum [24]
  inhibition (INH): 100%
Aspergillus niger [25]
  inhibition (INH): 54.34%
Trichoderma hamatum [26]
  inhibition (INH): 21.94%
Trichoderma hamatum [27]
  inhibition (INH): 100%
Trichoderma hamatum [28]
  Activity: Active
Aspergillus niger [29]
  inhibition (INH): 0%
Aspergillus niger [30]
  inhibition (INH): 0%
Trichoderma koningii [31]
  inhibition (INH): 5.66%
Aspergillus niger [32]
  inhibition (INH): 0%
Aspergillus niger [33]
  inhibition (INH): 79.36%
Trichoderma hamatum [34]
  inhibition (INH): 72.02%
Trichoderma koningii [35]
  inhibition (INH): 20.63%
Aspergillus niger [36]
  inhibition (INH): 76.7%
Aspergillus niger [37]
  inhibition (INH): 73.29%
Aspergillus niger [38]
  inhibition (INH): 0%
Trichoderma koningii [39]
  inhibition (INH): 100%
Trichoderma koningii [40]
  inhibition (INH): 70.18%
Aspergillus niger [41]
  MIC: 0.025 µg/mL (≈ 0.096 µM)
Trichoderma koningii [42]
  inhibition (INH): 10.86%
Trichoderma koningii [43]
  inhibition (INH): 12.09%
Trichoderma hamatum [44]
  inhibition (INH): 24.96%
Aspergillus niger [45]
  inhibition (INH): 0%
